The nature of data set [1]: melting temperature; fluorescence melt of hairpins on a sequencing array, two-state fit, raised by 9.35 °C to match UV melts. The conditions noted are these: sodium 0.088 M. The gist of the method: (§1)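 In 50 mM Na-HEPES pH 8.0 containing 25 mM NaCl, hairpins from the library on a sequenced MiSeq flow cell were imaged for Cy3 fluorescence at 2.5 °C steps up to 60 °C, with Cy3 and quencher oligos annealed. After normalisation to pre-quench Cy3 and to control constructs, two-state fits with bootstrapping gave melting temperature and folding enthalpy. Four replicates were combined by inverse-variance weighting, and fitted temperatures were shifted up by 9.35 °C to match UV melts.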

The nature of data set [2]: folding enthalpy; higher = less favourable; fluorescence melt of hairpins on a sequencing array, two-state fit. The conditions noted are these: sodium 0.088 M. The method, boiled down: as §1

For the sequence GATCCTTATTAGGATC ((((((....)))))), the Tm in data set [1] is 51.7 °C. Also, the folding enthalpy in data set [2] is -37.8 kcal/mol.

GATCCTTCAGAGGATC ((((((....)))))): in data set [1], the Tm was determined as 51.6 °C. For the same sequence, the folding enthalpy in data set [2] was -48.2 kcal/mol.

On to GATCCTTCCAAGGATC ((((((....)))))), for which, in data set [1], the Tm came to 55.3 °C. In addition, the folding enthalpy in data set [2] is -47 kcal/mol.

In the case of GATCCTTCTTAGGATC ((((((....)))))), the Tm in data set [1] was determined as 52.8 °C. Moreover, the folding enthalpy in data set [2] is -41.8 kcal/mol.

GATCCTTGAAAGGATC ((((((....)))))): the Tm in data set [1] came out at 51.9 °C. Moreover, the folding enthalpy in data set [2] is -42.3 kcal/mol.

For GATCCTTTAGAGGATC ((((((....)))))), the Tm in data set [1] worked out at 52.2 °C. Further, the folding enthalpy in data set [2] was -43.7 kcal/mol.

Turning to GATCGAAAAATCGATC ((((((....)))))), in data set [1], the Tm is 43.9 °C. Moreover, the folding enthalpy in data set [2] was -25.5 kcal/mol.

Turning to GATCGAAACGTCGATC ((((((....)))))), in data set [1], the Tm came out at 50.3 °C. The folding enthalpy in data set [2] is -41.4 kcal/mol.

Take GATCGAAAGGTCGATC ((((((....)))))): in data set [1], the Tm was 47.7 °C. The folding enthalpy in data set [2] was -28.7 kcal/mol.

Turning to GATCGAAATCTCGATC ((((((....)))))), in data set [1], the Tm worked out at 48.7 °C. In addition, in data set [2], the folding enthalpy is -32.7 kcal/mol.

As to GATCGAAATGTCGATC ((((((....)))))), in data set [1], the Tm is 48.7 °C. Further, in data set [2], the folding enthalpy is -36.8 kcal/mol.

Consider GATCGAACGATCGATC ((((((....)))))), for which the Tm in data set [1] turned out to be 52.8 °C. Besides, in data set [2], the folding enthalpy is -18.9 kcal/mol.

As to GATCGAACGGTCGATC ((((((....)))))), in data set [1], the Tm turned out to be 51.1 °C. In addition, the folding enthalpy in data set [2] was -51.2 kcal/mol.

Turning to GATCGAACTTTCGATC ((((((....)))))), the Tm in data set [1] came to 53.4 °C. Also, the folding enthalpy in data set [2] is -35.6 kcal/mol.

Regarding GATCGAAGACTCGATC ((((((....)))))), the Tm in data set [1] was 48.5 °C. For the same sequence, the folding enthalpy in data set [2] was -30.3 kcal/mol.

As for GATCGAAGATTCGATC ((((((....)))))), in data set [1], the Tm was 51.4 °C. Moreover, the folding enthalpy in data set [2] was -35.5 kcal/mol.

Consider GATCGAAGCCTCGATC ((((((....)))))), for which, in data set [1], the Tm amounted to 50.9 °C. Besides, in data set [2], the folding enthalpy is -33 kcal/mol.

Regarding GATCGAAGTCTCGATC ((((((....)))))), the Tm in data set [1] worked out at 49.2 °C. In data set [2], the folding enthalpy is -35.1 kcal/mol.

Take GATCGAAGTTCGATC ((((((...)))))): in data set [1], the Tm turned out to be 50.3 °C. The folding enthalpy in data set [2] is -38.4 kcal/mol.

With GATCGAAGTTTCGATC ((((((....)))))), in data set [1], the Tm turned out to be 53.5 °C. The folding enthalpy in data set [2] is -44.8 kcal/mol.

Turning to GATCGAATTTTCGATC ((((((....)))))), in data set [1], the Tm was found to be 55.1 °C. The folding enthalpy in data set [2] was -36.1 kcal/mol.

With GATCGACACGTCGATC ((((((....)))))), in data set [1], the Tm amounted to 59.7 °C. The folding enthalpy in data set [2] is -33.7 kcal/mol.

Take GATCGACAGATCGATC ((((((....)))))): the Tm in data set [1] came to 54.8 °C. In addition, the folding enthalpy in data set [2] is -16.1 kcal/mol.

As for GATCGACATATCGATC ((((((....)))))), the Tm in data set [1] was found to be 51.7 °C. Also, the folding enthalpy in data set [2] was -43.4 kcal/mol.

As for GATCGACATCTCGATC ((((((....)))))), the Tm in data set [1] is 50.3 °C. Further, the folding enthalpy in data set [2] is -36 kcal/mol.

Regarding GATCGACCGATCGATC ((((((....)))))), the Tm in data set [1] is 51.6 °C. Also, in data set [2], the folding enthalpy is -25.4 kcal/mol.

Consider GATCGACCGTCGATC ((((((...)))))), for which the Tm in data set [1] is 49 °C. Besides, the folding enthalpy in data set [2] is -36 kcal/mol.

As for GATCGACCTCTCGATC ((((((....)))))), in data set [1], the Tm is 50 °C. Besides, the folding enthalpy in data set [2] is -35.8 kcal/mol.

GATCGACGCTCGATC ((((((...)))))): the Tm in data set [1] stood at 49.6 °C. Also, in data set [2], the folding enthalpy was -41.3 kcal/mol.

Consider GATCGACGTTTCGATC ((((((....)))))), for which, in data set [1], the Tm worked out at 50.9 °C. The folding enthalpy in data set [2] is -42.5 kcal/mol.

For the sequence GATCGACTGTTCGATC ((((((....)))))), the Tm in data set [1] worked out at 50.6 °C. In data set [2], the folding enthalpy is -40.5 kcal/mol.

On to GATCGAGACTTCGATC ((((((....)))))), for which, in data set [1], the Tm was determined as 57.2 °C. Besides, in data set [2], the folding enthalpy is -43.3 kcal/mol.

In the case of GATCGAGAGATCGATC ((((((....)))))), in data set [1], the Tm came to 54.7 °C. Further, the folding enthalpy in data set [2] was -25.6 kcal/mol.

As for GATCGAGAGCTCGATC ((((((....)))))), the Tm in data set [1] is 51.8 °C. For the same sequence, in data set [2], the folding enthalpy was -36.5 kcal/mol.

On to GATCGAGAGGTCGATC ((((((....)))))), for which, in data set [1], the Tm came out at 50.1 °C. Also, the folding enthalpy in data set [2] is -19 kcal/mol.

For GATCGAGATGTCGATC ((((((....)))))), the Tm in data set [1] stood at 52.5 °C. Besides, the folding enthalpy in data set [2] is -37 kcal/mol.

Take GATCGAGCCCTCGATC ((((((....)))))): in data set [1], the Tm was determined as 56.4 °C. Besides, the folding enthalpy in data set [2] was -42.1 kcal/mol.

Take GATCGAGCGTCGATC ((((((...)))))): the Tm in data set [1] was found to be 51 °C. For the same sequence, the folding enthalpy in data set [2] was -31.7 kcal/mol.

Values taken from the array DNA melting data of Ke et al. (doi:10.1101/2024.01.08.574731).
